PubChem BioAssay
Inconclusive results are not listed. Activity calls are given as the source filed them.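 Rule for the calls, unless noted: active = viability at or below 27.92% in each of two runs, the all-compound median minus 4 SD; inconclusive = no clear call, values can overlap the other calls; inactive = the rest.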

Tests used:
[1] = S. cerevisiae growth inhibition in permissive medium (OD615), pilot counter-assay for S. cerevisiae lifespan shortening project, permissive growth control (AID 705;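 active = growth inhibition above 25% in both replicates, a cutoff set 3 SD above the mean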); conditions: OD615, 24 h, at 10 µM, hits give high values
In short: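 System: engineered DeaD yeast; Medium: permissive raffinose/galactose medium; Compound dosing: 10 µM single dose, 0.25% DMSO; Incubation: 4 h cell pre-growth, 24 h exposure at 30 °C; Technique: OD at 615 nm; Evaluation: growth inhibition from lowered OD615 after 24 h.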

[2] = S. cerevisiae growth inhibition in restrictive medium, OD615, pilot screen, restrictive growth control, yeast lifespan reduction project (AID 706;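 active = growth inhibition above a set limit, 3 SD over mean compound inhibition, in both replicates, cut at about 43% in these data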;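 note: modified DeaD lifespan yeast strain shifted to restrictive glucose medium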); conditions: OD615, 48 h, at 10 µM, hits give high values
In short: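 Material: modified S. cerevisiae; buffer or medium: CSMM-D glucose medium; doses: one concentration, 10 µM final, 0.25% DMSO; incubation: 48 h compound exposure at 30 °C; detection: optical density at 615 nm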

[3] = doxorubicin toxicity protection in MRP-1 cells – H69AR cells, CellTiter-Glo, duplicate, MRP-1 activator project, pilot screen (AID 807;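 active = viability increase at or above a cutoff of the median across tested compounds plus 3 SD, cut at about 8.5% in these data, passing the limit was not always enough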;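 note: compound pretreatment 18-22 h then 72 h combined with doxorubicin; 0% = doxorubicin alone and 100% = vehicle without doxorubicin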); conditions: H69AR viability with doxorubicin, CellTiter-Glo luminescence; at 10 µM; hits give high values
[4] = viability of HCT116 without oncogenic beta-catenin – human colon tumor cells, pilot screen (AID 823;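 active = cell viability at or below a set limit in both duplicate runs, the limit being the all-compound median minus 4 SD, cut at about 23% in these data, passing the limit was not always enough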;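 note: 0% = wells killed by 20 µM Hyamine and 100% = untreated DMSO cell wells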); conditions: HCT116 beta-catenin knockout viability, CellTiter-Glo, 60 h; at 10 µM; hits give low values
[5] = viability of PTEN-null HCT116 cells – cell-based, HCT116 clonal line, CellTiter-Glo, pilot screen (AID 824); conditions: HCT116 PTEN-deleted viability, 60 h, at 10 µM, hits give low values;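 note: 0% = 20 µM Hyamine control and 100% = vehicle cell control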
[6] = RAM signaling pathway blockade in yeast – S. cerevisiae, Pdr1DBD-CYC8 efflux-inhibited sensitized strain, primary screen (AID 1298;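 active = RAM network inhibition above 8.4% in each of two replicates, 3 SD over the compound average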;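 note: 0% = DMSO untreated cells without growth and 100% = 10 µM 1-NA-PP1 full growth; higher means more yeast growth rescued from 5-FOA killing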); conditions: S. cerevisiae cbk1-as DSE1-URA3 strain, 5-FOA growth OD615, 2 d; at 50 µM; hits give high values
[7] = RAM pathway blockade in budding yeast – dse1pr::URA3 reporter, 5-FOA selection, pilot screen (AID 869;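 active = inhibition over a set limit, the all-compound mean plus 3 SD, in both replicate runs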;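 note: 0% = DMSO wells with no growth and 100% = 10 µM 1-NA-PP1 with full growth; RAM network block rescues cells from 5-FOA so hits raise OD615 growth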); conditions: S. cerevisiae dse1pr::URA3 5-FOA growth, OD615, 2 d; at 10 µM; hits give high values; strain carries analog-sensitive mutant Cbk1 kinase

CC(C)OCCCNS(=O)(=O)c1ccc2c(c1)oc(=O)n2C
inactive: growth inhibition [1] -13.3% | growth inhibition [2] -6.73% | viability increase [3] -1.3% | viability [4] 101% | viability [5] 97% | RAM network inhibition [6] 0.04%

Cc1cc2ncn(C3CC(=O)N(Cc4ccc(N5CCCC5=O)cc4)C3=O)c2cc1C (configuration not stated)
inactive: growth inhibition [1] -7.9% | growth inhibition [2] 13.8% | viability increase [3] -0.37% | viability [4] 97.9% | viability [5] 98.5% | inhibition [7] 0.14% | RAM network inhibition [6] 1.48%

O=C(Nc1nc(-c2ccco2)c(-c2ccco2)s1)C1CC(=O)N(c2ccc3c(c2)OCCO3)C1 (configuration not stated)
inactive: growth inhibition [1] -14.8% | growth inhibition [2] -20.3% | viability increase [3] -3.72% | viability [4] 76.5% | viability [5] 78.8% | inhibition [7] 2.66% | RAM network inhibition [6] 4.02%

Clc1cc(Br)ccc1OCCOCCN1CCOCC1
inactive: growth inhibition [1] -3.75% | growth inhibition [2] 2.38% | viability increase [3] 0.57% | viability [4] 93.5% | viability [5] 91.7% | RAM network inhibition [6] 0.08%

O=C(NCC1COc2ccccc2O1)C1C2C=CC3(CN(Cc4ccccc4Cl)C(=O)C13)O2 (configuration not stated)
inactive: growth inhibition [1] -6.06% | growth inhibition [2] -7.88% | viability increase [3] -1% | viability [4] 84.2% | viability [5] 84% | inhibition [7] 1.02% | RAM network inhibition [6] 0%

NS(=O)(=O)c1ccc(CCNC2CC(=O)N(CCc3ccccc3)C2=O)cc1 (configuration not stated)
inactive: growth inhibition [1] -14.1% | growth inhibition [2] -16% | viability increase [3] 1.79% | viability [4] 98% | viability [5] 99.9% | inhibition [7] 0.24% | RAM network inhibition [6] 1.42%

COc1ccc(CC(=O)Nc2cc(=O)n(C)c(=O)n2C)cc1
inactive: growth inhibition [1] -5.75% | growth inhibition [2] -4.35% | viability increase [3] 0.44% | viability [4] 102% | viability [5] 91% | inhibition [7] 1.85% | RAM network inhibition [6] -2.12%

CN(C)c1nc2ccc(OCCN3CCCCC3)cc2s1
inactive: growth inhibition [1] -10.8% | growth inhibition [2] 0.795% | viability increase [3] -0.48% | viability [4] 93% | viability [5] 94.3% | RAM network inhibition [6] 4.76%

O=C1OCc2cc(NC(=O)C3COc4ccccc4O3)ccc21 (configuration not stated)
inactive: growth inhibition [1] -17.8% | growth inhibition [2] 10.7% | viability increase [3] -0.17% | viability [4] 103% | viability [5] 93.3% | inhibition [7] 1.29% | RAM network inhibition [6] 10.9%

CCOC(=O)c1c(CN2CCCCC2)n(C)c2cc(Br)c(O)c(CN(C)C)c12
inactive: growth inhibition [1] -16.8% | growth inhibition [2] 5.7% | viability increase [3] -2.65% | viability [4] 75.7% | viability [5] 79.5% | RAM network inhibition [6] 0.94%

O=C1CCCC2=C1C(c1cn(-c3ccccc3)nc1-c1cccs1)c1c([nH]c(=O)[nH]c1=O)N2 (configuration not stated)
inactive: growth inhibition [1] -11.2% | growth inhibition [2] -27.7% | viability increase [3] 1.36% | viability [4] 106% | viability [5] 99.1% | inhibition [7] 0.32% | RAM network inhibition [6] 2.19%

COC(=O)C1C2C=CC3(CN(c4cccc(Cl)c4)C(=O)C13)O2 (configuration not stated)
inactive: growth inhibition [1] -11.2% | growth inhibition [2] -8.25% | viability increase [3] -1.38% | viability [4] 107% | viability [5] 99.5% | inhibition [7] 1.06% | RAM network inhibition [6] 5.74%

Cc1ccc(NC(=O)CNS(=O)(=O)c2cccs2)cc1F
inactive: growth inhibition [1] -5.56% | growth inhibition [2] -17.9% | viability increase [3] 1.44% | viability [4] 100% | viability [5] 97.7% | inhibition [7] 0.01% | RAM network inhibition [6] -0.53%

O=C(NCCN1CCCC1)c1ccc(CS(=O)(=O)c2c(Cl)cccc2Cl)o1
inactive: growth inhibition [1] -6.75% | growth inhibition [2] -20.8% | viability increase [3] -0.97% | viability [4] 106% | viability [5] 102% | inhibition [7] 1.5% | RAM network inhibition [6] 2.61%

Cc1ccc(C2CC(c3cccc(C)c3)n3ncnc3N2)cc1 (configuration not stated)
inactive: growth inhibition [1] 3.83% | growth inhibition [2] 15.5% | viability increase [3] -0.97% | viability [4] 85.7% | viability [5] 86.1% | inhibition [7] 0.45% | RAM network inhibition [6] 4.74%

Cc1noc(NS(=O)(=O)c2ccc(N3Cc4ccccc4C3=O)cc2)c1C
inactive: growth inhibition [1] -3.04% | growth inhibition [2] 0.35% | viability increase [3] -2.74% | viability [4] 102% | viability [5] 104% | inhibition [7] 1.45% | RAM network inhibition [6] 5.3%

C#CCSc1nnc(-c2c[nH]c3ccccc23)n1C
inactive: growth inhibition [1] 0.22% | growth inhibition [2] 8.42% | viability increase [3] -2.77% | viability [4] 98.3% | viability [5] 93.5% | RAM network inhibition [6] -0.92%

CCC(=O)N1c2ccccc2NC2=C(C(=O)CC(c3ccco3)C2)C1c1ccco1 (configuration not stated)
inactive: growth inhibition [1] -7.69% | growth inhibition [2] 7.1% | viability increase [3] -1.65% | viability [4] 92.4% | viability [5] 92.4% | inhibition [7] 0.915% | RAM network inhibition [6] -0.58%

CC(OC(=O)c1cc[n+]([O-])cc1)C(=O)Nc1ccc(Cl)cn1 (configuration not stated)
inactive: growth inhibition [1] 0.77% | growth inhibition [2] 0.53% | viability increase [3] -1.44% | viability [4] 102% | viability [5] 98.3% | inhibition [7] 1.23% | RAM network inhibition [6] 1.61%

Clc1ccc(-c2nnc(SCc3nc(-c4ccccc4)no3)o2)cc1
inactive: growth inhibition [1] -10.1% | growth inhibition [2] -9.97% | viability increase [3] -3.34% | viability [4] 99.2% | viability [5] 91.7% | RAM network inhibition [6] 4.9%

CCC(C(=O)N1CCN(c2cccc(Cl)c2)CC1)c1ccccc1 (configuration not stated)
inactive: growth inhibition [1] 1.93% | growth inhibition [2] -5.71% | viability increase [3] -4.98% | viability [4] 57.7% | viability [5] 63% | RAM network inhibition [6] 8.74%

CC(Sc1nc(N2CCOCC2)nc(N2CCOCC2)n1)C(=O)Nc1ccccc1 (configuration not stated)
inactive: growth inhibition [1] -18.4% | growth inhibition [2] -21.2% | viability increase [3] -1.56% | viability [4] 95.5% | viability [5] 93.2% | RAM network inhibition [6] 5.6%

COc1ccccc1-c1nc(-c2ccc(Br)cc2)no1
inactive: growth inhibition [1] 4.16% | growth inhibition [2] -2.73% | viability increase [3] -3.88% | viability [4] 84.2% | viability [5] 94.1% | RAM network inhibition [6] 5.02%

Cc1nnc(NC(=O)CSc2nnc(Cc3cccn3C)n2-c2cccc(C)c2C)s1
inactive: growth inhibition [1] 6.78% | growth inhibition [2] 31% | viability increase [3] -0.56% | viability [4] 100% | viability [5] 87.2% | RAM network inhibition [6] -0.2%

O=C(CSc1oc(-c2ccco2)nc1S(=O)(=O)c1ccc(F)cc1)NCC1CCCO1 (configuration not stated)
inactive: growth inhibition [1] -6.81% | growth inhibition [2] 0.32% | viability increase [3] -1.31% | viability [4] 101% | viability [5] 106% | inhibition [7] 0.295% | RAM network inhibition [6] 3.81%

CC(C)CCNC(=O)Cn1c(=O)oc2cc(S(=O)(=O)N3CCc4ccccc43)ccc21
inactive: growth inhibition [1] -6.32% | growth inhibition [2] -5.12% | viability increase [3] -5.87% | viability [4] 71.8% | viability [5] 62.5% | inhibition [7] 1.15% | RAM network inhibition [6] 1.07%

O=C(NCc1ccccc1Cl)C1CCN(C(=O)c2sccc2-n2cccc2)CC1
inactive: growth inhibition [1] -17.6% | growth inhibition [2] -12% | viability increase [3] -2.65% | viability [4] 99.2% | viability [5] 86.8% | RAM network inhibition [6] 8.69%

O=C(CC1NC(=O)NC1=O)NC1(C(=O)NC2CCCCC2)CCCCC1 (configuration not stated)
inactive: growth inhibition [1] -9.09% | growth inhibition [2] 5.08% | viability increase [3] 0.88% | viability [4] 99.3% | viability [5] 102% | inhibition [7] 1.18% | RAM network inhibition [6] -0.62%

COc1ccc(C2C(C(C)=O)=C(O)C(=O)N2CCN(C)C)cc1OC (configuration not stated)
inactive: growth inhibition [1] -17.7% | growth inhibition [2] -12.3% | viability increase [3] 0.21% | viability [4] 92.6% | viability [5] 96.9% | RAM network inhibition [6] 1.99%

Cc1cc(C)c2c(=O)n(CC(=O)N3CCC(N4CCCCC4)CC3)sc2n1
inactive: growth inhibition [1] 4.7% | growth inhibition [2] 9.28% | viability increase [3] -7.14% | inhibition [7] 2.08% | RAM network inhibition [6] 0.2%
active: viability [4] 2.7% | viability [5] 16.2%

Cc1nc(=O)c(-c2ccccc2)c(C)n1CC1CCCO1 (configuration not stated)
inactive: growth inhibition [1] -7.12% | growth inhibition [2] -9.15% | viability increase [3] -2.44% | viability [4] 99.8% | viability [5] 96.4% | inhibition [7] 1.38% | RAM network inhibition [6] 0.16%

O=C(CSc1nc2c(cnn2-c2ccc(F)cc2)c(=O)[nH]1)N1CCCCCC1
inactive: growth inhibition [1] -3.72% | growth inhibition [2] -9.65% | viability increase [3] -3.34% | viability [4] 94.2% | viability [5] 93% | inhibition [7] 1.53% | RAM network inhibition [6] -0.11%

Cc1cc(C)nc(SCc2ccccc2C#N)n1
inactive: growth inhibition [1] -9.81% | growth inhibition [2] -6.26% | viability increase [3] -0.49% | viability [4] 98.8% | viability [5] 98% | inhibition [7] 0.705% | RAM network inhibition [6] 9.71%

Cc1cc2cc(CNC(=O)c3ccco3)ccc2n1C
inactive: growth inhibition [1] -7.55% | growth inhibition [2] -15.6% | viability increase [3] -4.26% | viability [4] 106% | viability [5] 94.4% | inhibition [7] 1.89% | RAM network inhibition [6] 6.42%

Cc1onc(-c2ccccc2Cl)c1C(=O)Nc1ccc(S(=O)(=O)N2CCCC2)cc1
inactive: growth inhibition [1] 0.03% | growth inhibition [2] 9.99% | viability increase [3] -2.15% | viability [4] 86.3% | viability [5] 81.2% | inhibition [7] 1.72% | RAM network inhibition [6] 4.75%

COC(=O)/C=C/S(=O)(=O)c1ccc(NC(C)=O)cc1
inactive: growth inhibition [1] -15.3% | growth inhibition [2] 0.685% | viability increase [3] -8.44% | viability [4] 88.3% | viability [5] 85.4% | inhibition [7] 0.565% | RAM network inhibition [6] 7.25%

OCc1cn(-c2ccccc2)nc1-c1ccc(-c2nn(-c3ccccc3)cc2CO)cc1
inactive: growth inhibition [1] 3.83% | growth inhibition [2] -4.29% | viability increase [3] -4.72% | viability [4] 102% | viability [5] 95.1% | inhibition [7] 1.8% | RAM network inhibition [6] 5.84%
